High-throughput results deposited in PubChem by Johns Hopkins Ion Channel Center.
TRPC4 PAM – TRPC4 (mouse) allosteric potentiation. Q9QUQ5. HEK293 TRPC4beta/mu-opioid, DAMGO EC20, Fluo-4 Ca2+ flux; active compounds read high. B-score at 10 µM. actives 0.42% (n = 310,000);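 active means B-score of calcium response area above 5 SD of library B-scores, with initial fluorescence ratio within 5 SD of library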;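 further: B-score of integrated fluorescence ratio over time as area under calcium response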
Target sequence (Q9QUQ5 whole entry, looked up): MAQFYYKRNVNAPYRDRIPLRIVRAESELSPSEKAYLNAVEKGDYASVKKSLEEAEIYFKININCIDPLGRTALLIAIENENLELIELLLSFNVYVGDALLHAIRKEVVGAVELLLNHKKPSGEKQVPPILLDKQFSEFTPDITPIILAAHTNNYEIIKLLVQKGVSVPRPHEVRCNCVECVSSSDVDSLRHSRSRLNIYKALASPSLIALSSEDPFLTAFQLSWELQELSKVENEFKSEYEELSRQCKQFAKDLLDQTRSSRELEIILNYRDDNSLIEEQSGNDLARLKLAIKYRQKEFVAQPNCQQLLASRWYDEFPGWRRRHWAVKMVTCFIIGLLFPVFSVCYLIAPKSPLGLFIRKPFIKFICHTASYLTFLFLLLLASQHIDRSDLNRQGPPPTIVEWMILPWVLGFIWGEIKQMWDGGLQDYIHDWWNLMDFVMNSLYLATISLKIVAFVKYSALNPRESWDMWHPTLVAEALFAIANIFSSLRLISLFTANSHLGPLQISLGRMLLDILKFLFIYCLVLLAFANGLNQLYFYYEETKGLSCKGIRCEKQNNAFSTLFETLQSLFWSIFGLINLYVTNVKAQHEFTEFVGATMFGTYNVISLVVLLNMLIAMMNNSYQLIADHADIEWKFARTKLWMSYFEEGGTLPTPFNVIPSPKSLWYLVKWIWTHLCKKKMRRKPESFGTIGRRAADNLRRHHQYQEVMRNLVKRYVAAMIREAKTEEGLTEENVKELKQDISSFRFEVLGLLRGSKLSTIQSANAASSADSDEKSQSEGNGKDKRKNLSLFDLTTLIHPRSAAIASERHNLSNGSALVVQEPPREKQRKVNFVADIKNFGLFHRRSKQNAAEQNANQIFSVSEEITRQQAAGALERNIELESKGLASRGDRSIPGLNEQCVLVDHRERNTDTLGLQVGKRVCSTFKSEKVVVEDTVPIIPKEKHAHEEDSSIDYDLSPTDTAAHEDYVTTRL
TRPC6 act – activators of mouse TRPC6 channel | B-score at 10 µM | HEK293-TRPC6 membrane potential dye fluorescence; active compounds read high | AID 2550 | actives 0.13% (n = 310,000) | Q61143;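 active means B-score of the integrated fluorescence ratio above library mean plus 3 SD, and starting fluorescence ratio within library mean plus 5 SD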;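 further: higher score means more depolarization so channel activation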
TRPC4 act – activators of mouse TRPC4 channel. B-score at 10 µM. actives 0.49% (n = 310,000). Q9QUQ5. HEK293 TRPC4beta/mu-opioid, Fluo4 calcium fluorescence; active compounds read high;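 active means B-score above 5 SD of library B-scores, and initial fluorescence ratio not above library mean plus 5 SD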;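 further: positive B-score marks a calcium rise read as TRPC4 activation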
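system = HEK293 cells stably co-expressing mouse TRPC4beta and mu-opioid receptor | schedule = Fluo4 dye loading 45 min at room temperature, 110 s recording | measure = B-scored integrated calcium fluorescence ratio | signal = Fluo4 calcium-sensitive dye fluorescence, kinetic, 1 Hz baseline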
TRPC6 inh – blocks the mouse TRPC6 cation channel; HEK293-TRPC6, membrane potential dye, ACh-evoked depolarization; active compounds read low; B-score at 10 µM; actives 1.1% (n = 310,000); AID 2553;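 active means B-score under library mean minus 3 SD, initial fluorescence not abnormally high, positive integrated signal ratio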;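 further: B-score derived from integrated fluorescence ratio over the kinetic read; more negative B-score means stronger inhibition of depolarization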
TRPC4 inh – inhibitors of mouse TRPC4 channel | Q9QUQ5 | HEK293 TRPC4beta/mu-opioid, DAMGO-evoked Fluo4 calcium flux; active compounds read low | B-score at 10 µM | actives 0.39% (n = 300,000);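 active means B-score over 3 SD under the library average, no early fluorescence shift, positive overall ratio signal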
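Assay system: HEK293 cells with stable TRPC4beta plus mu-opioid receptor expression; Probe or stimulus: DAMGO in two steps, submaximal then maximal; Dosing: single-point compound dosing; Measured by: Fluo4 calcium-dye fluorescence, kinetic read; Read-out basis: B score from integrated Fluo4 fluorescence ratio.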
An asterisk follows results filed as active; i = inactive. A selection: hits, their analogues and other compounds. The true share with any hit is near 2.3%.

SMILES	TRPC4 PAM	TRPC6 act	TRPC4 act	TRPC6 inh	TRPC4 inh
CCCCn1c(NCc2ccc(N(C)C)cc2)nc2ccccc21	i	i	i	i	-6*
CCCC1C(=O)Nc2ccccc2N1C(=O)c1ccc(C(C)(C)C)cc1 (stereo not given)	16*	i	i	i	i
CC(C)C(=O)Nc1c2c(nc3ccccc13)N(C)CC2	i	i	i	i	i
CCCCCCc1ccc(N2C[C@H](Cc3ccccc3)[C@@H](CC(=O)NCc3ccc(OC)cc3)C2=O)cc1	i	i	i	i	i
COC(=O)c1sccc1NC(=O)CSc1ccccc1NC(=O)CNC(C)C	i	i	i	i	-6*
COC(CSc1nc(N)c2c3c(sc2n1)CN(C)CC3)OC	i	i	i	i	i
Cc1ccc(SCCCCN2CCOCC2)cc1	i	i	i	i	i
O=C(Nc1ccccc1Oc1cccnc1)C1CCCN(C/C=C/c2ccc(F)cc2)C1 (stereo not given)	i	i	i	i	i
Cc1ccc(S(=O)(=O)Nc2ccc3c(c2)nc(CN2CCCC2)n3C)cc1	i	i	44*	i	i
O=C(O)COc1ccc(/C=N/NC(=O)Cc2ccc(Cl)cc2)cc1	i	i	i	i	i
S=C(NCc1ccco1)N1CCN(c2cccc(Cl)c2)CC1	i	i	i	i	-5*
O=C(N/N=C/c1sc2ccccc2c1O)c1ccccc1	i	i	i	i	i
COc1ccccc1/C=C/C(=O)NCCc1ccccn1	i	i	i	i	i
CC(C)CCc1noc(CN2CCN(c3ccc(Cl)cn3)CC2)n1	16*	i	i	i	i
Cc1oc(-c2ccc(Cl)cc2)nc1CN1CCCC(C(=O)NC2CC2)C1 (stereo not given)	i	i	i	i	i
COc1cc(C(=O)NCc2nnc(SCC(=O)Nc3cccc(C(F)(F)F)c3)o2)cc(OC)c1OC	i	i	i	i	i
CC1CN(C(=S)Nc2ccc(SC(F)F)cc2)CC(C)O1 (stereo not given)	i	i	i	-6.55*	i
Cc1ccc(C2(C(=O)N3CCC(n4nc(-c5ccccc5)oc4=O)CC3)CC2)cc1	i	i	i	i	i
CCOC(=O)c1c(CSC(=N)N)n(-c2ccccc2)c2cc(Br)c(OC(C)=O)cc12	14*	i	i	i	i
Cc1cc2nc(N3CCN(C(=O)c4cccs4)CC3)sc2cc1C	i	i	i	i	i
CCCCn1c(N)c(N(CC(C)C)C(=O)CC2OC(=O)c3ccccc32)c(=O)[nH]c1=O (stereo not given)	i	i	i	i	i
CCSc1nc(N)c2c3c(sc2n1)CN(C)CC3	i	i	i	-5.28*	i
CC(C)(C)OC(=O)NC(Cc1ccccc1)C(=O)O (stereo not given)	i	i	i	i	i
CCN1CCN(C(=O)C2CCN(c3nnc(C)c4c(C)n(-c5ccc(C)cc5)nc34)CC2)CC1	i	i	i	i	-5*
CCN(CC)CCN1C(=O)C2C(C(=O)Nc3ccc(C(C)C)cc3)C3C=CC2(O3)C1C(=O)NC1CCCCC1 (stereo not given)	i	i	63*	i	-6*
SMILES	TRPC4 PAM	TRPC6 act	TRPC4 act	TRPC6 inh	TRPC4 inh
CCCCN(C)CCCNC(=O)CN1N=C(c2ccc(Cl)cc2)CCC1=O	12*	i	102*	i	i
CNc1oc(-c2ccccc2F)nc1S(=O)(=O)c1ccc(C)cc1	i	i	i	i	i
COC(=O)[C@@]12CCCN1[C@H](c1ccc(-c3ccc(OC)cc3)cc1)[C@@H]1C(=O)N(C)C(=O)[C@@H]12	24*	i	i	i	i
CC(C)NC(=S)N1CCN(C/C=C/c2ccccc2)CC1	i	i	i	i	-6*
COc1ccc2nc(NS(=O)(=O)c3ccc(NC(C)=O)cc3)sc2c1	i	i	122*	i	-7*
FC(F)(F)c1cc(-c2ccccc2)nc(N2CCCCCC2)n1	i	i	i	i	i
COc1ccccc1C1CCN(c2cc(O)ccc2[N+](=O)[O-])CC1	13*	i	i	i	-5*
Brc1cccc(-c2nc3cccnc3nc2-c2cccc(Br)c2)c1	i	i	i	i	i
COc1cccc(-c2c(C#N)c(N)nc3c2c(=O)nc2sccn23)c1	i	i	i	i	i
N#C/C(=C\c1ccc(O)c(Br)c1)C(=O)N1CCCCC1	i	i	i	i	i
Cc1cccc(CN2CCCC(C(=O)N3CCc4ccccc4C3)C2)c1 (stereo not given)	i	i	70*	i	i
Cc1ccsc1C(=O)OCC(=O)NCCNC(=O)COC(=O)c1sccc1C	i	i	i	i	-7*
CC(C)CCn1c(Sc2nc3ccccc3o2)nc2c1c(=O)[nH]c(=O)n2C	17*	i	i	i	i
COc1ccc(-c2nnc3sc(-c4ccccn4)nn23)cc1	i	i	i	i	i
COc1ccccc1OCc1ccc(C(=O)N2CCOCC2)o1	i	i	i	i	i
Cc1cccc2cc(C(c3nnnn3Cc3ccccc3)N3CCN(C)CC3)c(=O)[nH]c12 (stereo not given)	i	i	47*	i	i
COc1cccc(OCC(=O)Nc2ccccc2-c2ccccc2)c1	i	i	i	i	i
CC1CCCN(CCCNS(=O)(=O)c2cc(Br)cc3c2N(C(=O)C2CC2)CC3)C1 (stereo not given)	i	i	73*	i	i
O=c1c2c(-c3ccccc3)csc2ncn1/N=C/c1cccc([N+](=O)[O-])c1O	i	i	68*	i	-8*
CC(=NCCN1CCN(C(C)=C2C(=O)c3ccccc3C2=O)CC1)C1=C(O)CC(C)(C)CC1=O	14*	i	i	i	i
Cc1cc(C)cc(N(CC(=O)Nc2ccc(C)cc2Cl)S(=O)(=O)c2c(C)[nH]c(=O)[nH]c2=O)c1	22*	i	i	i	i
Cc1oc(-c2ccc(Cl)cc2)nc1CN1CCC(C(=O)NCC2CCCO2)CC1 (stereo not given)	i	i	i	i	i
CCOC(=O)C1=C(C)N(c2ccccc2)C(=O)NC1c1cccc([N+](=O)[O-])c1 (stereo not given)	15*	i	i	i	i
